The results in this text go back to ChEMBL document CHEMBL1144353 (J Med Chem, 2005).

In experiment [1] the test system is Rattus norvegicus. In words: Brain levels 2 hours after peroral dosing of 30 mg/kg in rats was determined. The experiment is classed as functional. The settings on record: route oral. In short, it runs like this: (§1)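 Sprague-Dawley rats were dosed orally at 30 mg/kg and sampled at 2 h. Brain and plasma levels were measured in ng/mL, and B/P is the brain-to-plasma ratio.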

The test system of experiment [2] is Rattus norvegicus. In words: Plasma levels 2 hours after peroral dosing of 30 mg/kg in rats was determined. It is filed as functional, organism-based. Set-up: dose 30 mg/kg. In outline:
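Sprague-Dawley rats were given a single 30 mg/kg oral dose. Plasma was sampled 2 h after dosing, with brain levels taken at the same time point, and drug concentration is reported in ng/mL.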

The subject of experiment [3] is Rattus norvegicus. In words: Ratio of brain level and plasma level 2 hours after peroral dosing of 30 mg/kg in rats was determined. The experiment is classed as functional, organism-based. Set-up: dose 30 mg/kg. In outline: as §1
Experiment [4] concerns System L amino acid transporter (Cricetulus griseus). In words: Inhibition of [3H]leucine uptake by L-amino acid transporter system in Chinese hamster ovary cells.
Experiment [5] is described as follows: Inhibition of [3H]leucine uptake into CHO cells. It is filed as functional, cell-based, Cricetulus griseus. In outline:
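CHO-K1 monolayers (90-100% confluent) were washed twice for 20 min at 37 °C in Na+-free choline buffer. Cells were then exposed for 2 min at room temperature to 2 µCi/mL L-[3H]leucine with test compound, 10 mM to 300 nM in half-log steps, in duplicate. Controls were no drug and 10 mM L-leucine. Uptake was stopped with cold buffer washes and counted by scintillation. IC50 from nonlinear least-squares regression.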

Experiment [6] is described as follows: Equilibrium dissociation constant for Voltage-gated calcium channel alpha2-delta subunit as inhibition of [3H]gabapentin binding to pig brain membranes. Further details: species or system Sus scrofa, Membrane. In outline: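 Pig cortical membranes (10-20 µg protein/well) with wheat germ agglutinin SPA beads and 30 nM [3H]gabapentin in 10 mM HEPES/10 mM MgSO4, pH 7.4, incubated overnight (15-24 h) at room temperature, then scintillation counted. Mean ± SEM, N = 4.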

In the experiment with Rattus norvegicus [1], `NCC1(C(=O)O)CC12CCCCC2` (stereo unspecified) came in with a Brain level of 385 ng/mL. Further, the Plasma level in the experiment with Rattus norvegicus [2] worked out at 7070 ng/mL. The B/P with Rattus norvegicus [3] is 0.054. Besides, the 50% inhibitory concentration (IC50) was more than 2490 µM in experiment [4] and more than 2490 µM in experiment [5] (Cricetulus griseus, CHO, 2 min). For the same compound, the Ki in experiment [6] was 0.013 µM.
`CCC(CC)C1CC1(CN)C(=O)O` (stereo in doubt) returned a 50% inhibitory concentration (IC50) in experiment [5] (cho) of more than 2490 µM. The Ki in experiment [6] was 0.63 µM.
Take `CC(C)C1CC1(CN)C(=O)O` (stereo unspecified): the IC50 in experiment [5] (Cricetulus griseus, CHO, 2 min) is more than 8300 µM. In addition, the inhibitory constant (Ki) in experiment [6] was found to be 0.34 µM.
As for `CC(C)C[C@H](CN)CC(=O)O` [PREGABALIN], the Plasma level in the experiment on Rattus norvegicus [2] amounted to 19400 ng/mL. The compound further yielded an IC50 in experiment [4] of 158 µM.
As to `CCC(CC)C1CC1(CN)C(=O)O` (stereo in doubt; 12), the IC50 in experiment [5] (cho) is more than 8300 µM. In experiment [6], the inhibition constant Ki is 0.56 µM.
The like results for `CC(C)CC1CC1(CN)C(=O)O` (stereo in doubt; 36) were, in that order, more than 2490 µM and 0.33 µM.
As to `NCC1(C(=O)O)CC1`, the half-maximal inhibitory concentration (IC50) in experiment [5] (Cricetulus griseus, CHO, 2 min) was more than 8300 µM. The Ki in experiment [6] is more than 10 µM.
Taken in the same sequence, the figures for `NCC1(C(=O)O)CC12CCCC2` (stereo unspecified) were more than 8300 µM and 0.023 µM.
The like results for `CCCC1(CCC)CC1(CN)C(=O)O` (stereo unspecified) were, in that order, more than 2490 µM and 0.2 µM.
Consider `CC(C)CC1CC1(CN)C(=O)O` (stereo in doubt), for which the IC50 in experiment [5] (cho) was more than 8300 µM. Also, the Ki in experiment [6] came to 0.037 µM.
As for `NCC1(C(=O)O)CC12CCC2` (stereo unspecified), the IC50 in experiment [5] (Cricetulus griseus, CHO, 2 min) was more than 2490 µM. In addition, the Ki in experiment [6] was found to be 0.2 µM.

A word on the IC50: it is the concentration that gives 50% inhibition. In general, Ki refers to the dissociation constant of the complex between target and ligand, obtained from inhibition or displacement.
